One molecule from ChEMBL document CHEMBL1629697, “Endocannabinoids inhibit the growth of free-living amoebae” (Antimicrob Agents Chemother, 2010) can be followed below.

The source made the active and inactive calls. No cut-off for these calls is given here.

In general, IC50 refers to the concentration that inhibits the measured activity by half. Low readings indicate greater potency, high ones weaker potency.

The test system of assay [1] is Acanthamoeba castellanii. Description: Antimicrobial activity against Acanthamoeba castellanii assessed as decrease in viable cell concentration at 20 ug/ml after 3 days by hemocytometer. The format is functional, organism-based. In outline: (§1)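 Amoebae maintained at 30°C on E. coli lawns on nonnutrient agar, then axenic at 37°C in SCGYEM. Seeded day 0 at 2 × 10^5 cells/ml in SCGYEM with or without endocannabinoid, added in ethanol (0.05% final); vehicle controls contained ethanol. Tubes incubated slanted at 37°C; cell concentration counted daily by hemocytometer through day 3.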

The test system of assay [2] is Hartmannella vermiformis. Description: Antimicrobial activity against Hartmannella vermiformis assessed as growth inhibition at 10 ug/ml after 3 days by hemocytometer relative to control. The format is functional. The following applies: Vermamoeba vermiformis, 72 h, read-out: INH. The essentials:
as §1

In assay [3] the test system is Hartmannella vermiformis. The assay is described as follows: Antimicrobial activity against Hartmannella vermiformis after 3 days by hemocytometer. The format is functional. The following applies: Vermamoeba vermiformis, 72 h. The essentials: as §1
In assay [4] the test system is Willaertia magna. The assay is described as follows: Antimicrobial activity against Willaertia magna c2c Maky ATCC PTA-7824 after 3 days by hemocytometer. The format is functional. Particulars: c2c Maky ATCC PTA-7824, 72 h. In outline:
as §1

Assay [5] has as its system Willaertia magna. The assay is described as follows: Antimicrobial activity against Willaertia magna c2c Maky ATCC PTA-7824 assessed as growth inhibition at 10 ug/ml upto 3 days by hemocytometer. The format is functional. In outline:
as §1

In assay [6] the test system is Willaertia magna. Description: Antimicrobial activity against Willaertia magna c2c Maky ATCC PTA-7824 assessed as growth inhibition at 2 ug/ml after 3 days by hemocytometer. The format is functional. In outline: as §1
The test system of assay [7] is Acanthamoeba castellanii. Description: Antimicrobial activity against Acanthamoeba castellanii assessed as growth inhibition at 2 ug/ml after 3 days by hemocytometer. The format is functional, organism-based. In outline:
as §1

Assay [8] deals with Acanthamoeba castellanii. Description: Antimicrobial activity against Acanthamoeba castellanii after 3 days by hemocytometer. The following applies: 72 h. The format is functional, organism-based. The essentials:
as §1

For assay [9], the system named is Acanthamoeba castellanii. The assay is described as follows: Antimicrobial activity against Acanthamoeba castellanii assessed as growth inhibition at 5 ug/ml after 3 days by hemocytometer. The format is functional, organism-based. The essentials: as §1
Assay [10] has as its system Willaertia magna. Description: Antimicrobial activity against Willaertia magna c2c Maky ATCC PTA-7824 assessed as growth inhibition at 5 ug/ml after 3 days by hemocytometer. The format is functional. The essentials: as §1
For assay [11], the system named is Acanthamoeba castellanii. Description: Antimicrobial activity against Acanthamoeba castellanii assessed as growth inhibition at 10 ug/ml upto 3 days by hemocytometer. The format is functional, organism-based. The essentials: as §1
Assay [12] deals with Willaertia magna. The assay is described as follows: Antimicrobial activity against Willaertia magna c2c Maky ATCC PTA-7824 assessed as decrease in viable cell concentration at 20 ug/ml after 3 days by hemocytometer. The format is functional. In outline:
as §1

In assay [13] the test system is Hartmannella vermiformis. The assay is described as follows: Antimicrobial activity against Hartmannella vermiformis assessed as growth inhibition at 5 ug/ml after 3 days by hemocytometer. The format is functional. The following applies: Vermamoeba vermiformis. In outline: as §1
Assay [14] relates to Acanthamoeba castellanii. The assay is described as follows: Antimicrobial activity against Acanthamoeba castellanii assessed as growth inhibition at 10 ug/ml after 3 days by hemocytometer relative to control. The format is functional. The following applies: 72 h. In outline:
as §1

Assay [15] relates to Hartmannella vermiformis. The assay is described as follows: Antimicrobial activity against Hartmannella vermiformis assessed as growth inhibition at 10 ug/ml upto 3 days by hemocytometer. Particulars: Vermamoeba vermiformis. The format is functional. The essentials:
as §1

In assay [16] the test system is Hartmannella vermiformis. The assay is described as follows: Antimicrobial activity against Hartmannella vermiformis assessed as decrease in viable cell concentration at 20 ug/ml after 3 days by hemocytometer. The format is functional. Particulars: Vermamoeba vermiformis. The essentials: as §1
For assay [17], the system named is Willaertia magna. The assay is described as follows: Antimicrobial activity against Willaertia magna c2c Maky ATCC PTA-7824 assessed as growth inhibition at 10 ug/ml after 3 days by hemocytometer relative to control. The following applies: c2c Maky ATCC PTA-7824, 72 h, read-out: INH. The format is functional. The essentials:
as §1

Assay [18] has as its system Hartmannella vermiformis. The assay is described as follows: Antimicrobial activity against Hartmannella vermiformis assessed as growth inhibition at 2 ug/ml after 3 days by hemocytometer. The format is functional. The following applies: Vermamoeba vermiformis. The essentials:
as §1

Consider `CCCCC/C=C\C/C=C\C/C=C\C/C=C\CCCC(=O)NCCO` [ANANDAMIDE], for which the inhibition result in the assay with Acanthamoeba castellanii [1], with Willaertia magna [5], in the assay on Willaertia magna [6], with Acanthamoeba castellanii [7], in the assay with Acanthamoeba castellanii [9] and in the assay on Willaertia magna [10] was “Active” throughout. Moreover, the inhibition entry in the assay on Acanthamoeba castellanii [11], with Willaertia magna [12], in the assay with Hartmannella vermiformis [13], with Hartmannella vermiformis [15], in the assay on Hartmannella vermiformis [16] and in the assay with Hartmannella vermiformis [18] was “Active” throughout. Besides, the inhibition at 10 µg/mL with Hartmannella vermiformis [2] came out at 96%; in the assay with Acanthamoeba castellanii [14], 68%; with Willaertia magna [17], 58%. Also, the results for the IC50 in the assay on Hartmannella vermiformis [3], in the assay with Willaertia magna [4] and in the assay on Acanthamoeba castellanii [8] were 14 µM, 20 µM and 17 µM, respectively.
